Measurements as given in ChEMBL document CHEMBL3244270, “Nitrosoureidonucleosides” (1979).

Tests used:
Type in all cases: functional
L1210 [1] = test: In-vivo antitumor activity against mouse L1210 cells at 100 mg/kg
Method in brief: (§1)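 Leukemia L1210 in vivo; compound given as a single dose on day 1 only, with dose in mg/kg. Read-out is life span of treated versus control animals, expressed as T/C %.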

[2] = Cytotoxicity against human Hep2 cells; details: HEp-2, read-out: ED50 (the source's name)
Method in brief: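 H.Ep-2 cultures; ED50 taken as the concentration that holds growth of treated cells to 50% of untreated controls.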

L1210 [3] = test: In-vivo antitumor activity against mouse L1210 cells at 200 mg/kg; method in brief: as §1
L1210 [4] = test: Cytotoxicity against mouse L1210 cells; details: read-out: ED50 (the source's name)
L1210 [5] = test: In-vivo antitumor activity against mouse L1210 cells at 25 mg/kg; method in brief: as §1

Compound | EC50 [2] [µM] | also measured
CN(N=O)C(=O)N[C@H]1[C@@H](O)[C@H](n2cnc3c(N)ncnc32)O[C@@H]1CO | > 60 | T/C (L1210 [1]): 123%
CN(N=O)C(=O)NC[C@H]1O[C@@H](n2cnc3c(N)ncnc32)[C@H](O)[C@@H]1O | 40 | T/C (L1210 [3]): 106%
CNC(=O)NC[C@H]1O[C@@H](n2cnc3c(N)ncnc32)[C@H](O)[C@@H]1O | > 60 | T/C (L1210 [3]): 98%
CNC(=O)N[C@H]1[C@@H](O)[C@H](n2cnc3c(N)nc(Cl)nc32)O[C@@H]1CO | > 50 | –
CN(N=O)C(=O)NC[C@H]1O[C@@H](n2ccc(=O)[nH]c2=O)[C@H](O)[C@@H]1O | > 50 | –
CN(N=O)C(=O)NC[C@H]1O[C@@H](n2ccc(N)nc2=O)[C@H](O)[C@@H]1O | > 50 | –
CN(N=O)C(=O)N[C@H]1[C@@H](O)[C@H](n2ccc(=O)[nH]c2=O)O[C@@H]1CO | > 60 | T/C (L1210 [1]): 122%
CN(N=O)C(=O)N[C@H]1[C@@H](O)[C@H](n2cnc3c(N)nc(Cl)nc32)O[C@@H]1CO | > 50 | –
Cc1cn([C@H]2C[C@H](NC(=O)N(C)N=O)[C@@H](CO)O2)c(=O)[nH]c1=O | – | EC50 (L1210 [4]): 1 µM
CN(N=O)C(=O)N[C@H]1[C@@H](O)[C@H](n2ccc(N)nc2=O)O[C@@H]1CO | > 50 | T/C (L1210 [5]): 110%
CNC(=O)N[C@H]1[C@@H](O)[C@H](n2ccc(N)nc2=O)O[C@@H]1CO | > 60 | –
CNC(=O)N[C@H]1[C@@H](O)[C@H](n2cnc3c(N)ncnc32)O[C@@H]1CO | > 60 | –
